{"source": "PubChem BioAssay AID493195", "about": "(Broad Institute, 2011)", "note": "Values joined by “and” are separate entries in the source; they are usually repeats but may differ in a detail not shown here. Equal entries are not always repeated. Active and inactive are the calls of the source.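 The calls were made as follows: active = fitted dose curve reaching 40% activation within the tested dose range; inconclusive = no clear call, values can overlap the other calls; inactive = the rest, or activity opposite the expected rise.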"}
{"system": "not listed separately", "assay": "HIF pathway transcriptional activation – cell-based, luminescence, U2OS HRE-luc, dry powder, set 6, dose response (AID 493195)", "settings": "U2OS HRE-luciferase reporter, luminescence, HIF activation; at 38 µM (top of the series)", "how_it_was_run": "(§1)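 Test system: human U2OS osteosarcoma cells stably carrying 3×HRE-luciferase reporter. Input: 6,000 cells per well. Times: 24 h compound exposure at 37 °C. Detection: Steady-Glo luciferase luminescence.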"}
{"molecule": "O=C(c1cc(-c2ccccc2)on1)N1CCC(N2CCCC2)CC1", "activation": "-0.666% (inactive)"}
{"molecule": "O=C(NCCN1CCCCC1)c1cc(-c2ccccc2)on1", "activation": "0.598% (inactive)"}
{"molecule": "Cc1ccccc1CNC(=O)c1cc(-c2ccccc2)on1", "activation": "-0.171% (inactive)"}
{"molecule": "CC(C)(C)OC(=O)N1CCN(Cc2ccc(O)c3ncccc23)CC1", "activation": "9.74% (inactive)"}
{"molecule": "Cc1ccc(NC(=O)c2cc(-c3ccccc3)on2)cn1", "activation": "-0.191% (inactive)"}
{"molecule": "CC(C)(C)CCNC(=O)c1cc(-c2ccccc2)on1", "activation": "9.01% (inactive)"}
{"molecule": "O=C(NC1Cc2ccccc2C1)c1cc(-c2ccccc2)on1", "activation": "0.84% (inactive)"}
{"molecule": "O=C(c1cc(-c2ccccc2)on1)N1CCN(c2ccncc2)CC1", "activation": "-0.05% (inactive)"}
{"molecule": "O=C(NCCN1CCOCC1)c1cc(-c2ccccc2)on1", "activation": "20.9% (inactive)"}
{"molecule": "O=C(Nc1cn2ccccc2n1)c1cc(-c2ccccc2)on1", "activation": "0.943% (inactive)"}
{"molecule": "O=C(Nc1nnc(-c2ccccc2)s1)c1cc(-c2ccccc2)on1", "activation": "-0.274% (inactive)"}
{"molecule": "O=C(Nc1ccc2ccccc2n1)c1cc(-c2ccccc2)on1", "activation": "-0.178% (inactive)"}
{"molecule": "O=C(NCc1ccccc1)c1cc(-c2ccccc2)on1", "activation": "1.19% (inactive)"}
{"molecule": "O=C(Nc1nc(-c2ccccc2)cs1)c1cc(-c2ccccc2)on1", "activation": "-0.156% (inactive)"}
{"molecule": "O=C(Nc1nc2ccccc2s1)c1cc(-c2ccccc2)on1", "activation": "0.068% (inactive)"}
{"molecule": "Cn1c(-c2ccccc2)cnc1NC(=O)c1cc(-c2ccccc2)on1", "activation": "-0.441% (inactive)"}
{"molecule": "O=C(Nc1ncc(-c2ccccc2)o1)c1cc(-c2ccccc2)on1", "activation": "-0.076% (inactive)"}
{"molecule": "O=C(NCC1CC1)c1cc(-c2ccccc2)on1", "activation": "19.6% (inactive)"}
{"molecule": "Cn1c(-c2ccccc2)cnc1Nc1nc(-c2ccccn2)nnc1-c1ccccc1", "activation": "-1.62% (inactive)"}
{"molecule": "Oc1ccc(CN2CCc3ccccc3C2)c2cccnc12", "activation": "5.7% (inactive)"}
{"molecule": "Cc1cccc(CNC(=O)c2cc(-c3ccccc3)on2)c1", "activation": "-0.241% (inactive)"}
{"molecule": "N#CC1(c2ccccc2)CCN(Cc2ccc(O)c3ncccc23)CC1", "activation": "7.8% (inactive)"}
{"molecule": "O=C(c1cc(-c2ccccc2)on1)N1CCC(CO)CC1", "activation": "0.347% (inactive)"}
{"molecule": "O=C(NC1CCc2ccccc2C1)c1cc(-c2ccccc2)on1", "note": "(stereo unspecified)", "activation": "1.01% (inactive)"}
{"molecule": "O=C(c1cc(-c2ccccc2)on1)N1CCC(N2CCOCC2)CC1", "activation": "-0.46% (inactive)"}
{"molecule": "CN1CCN(C(=O)c2cc(-c3ccccc3)on2)CC1", "activation": "-0.469% (inactive)"}
{"molecule": "CN(C)CCNC(=O)c1cc(-c2ccccc2)on1", "activation": "0.398% (inactive)"}
{"molecule": "Oc1ccc(CNC2CCc3ccccc32)c2cccnc12", "note": "(stereo unspecified)", "activation": "15.9% (inactive)"}
{"molecule": "O=C(NCCCO)c1cc(-c2ccccc2)on1", "activation": "16.3% (inactive)"}
{"molecule": "Cn1c(NC(=O)c2cc(-c3ccccc3)on2)nc2ccccc21", "activation": "-0.522% (inactive)"}
{"molecule": "Cc1ccc(CNC(=O)c2cc(-c3ccccc3)on2)cc1", "activation": "-0.243% (inactive)"}
{"molecule": "O=C(c1cc(-c2ccccc2)on1)N1CCc2cccnc21", "activation": "-0.142% (inactive)"}
{"molecule": "OCC1CCN(Cc2ccc(O)c3ncccc23)CC1", "activation": "44.4% (inactive)"}
{"molecule": "O=C(Nc1ncc2ccccc2n1)c1cc(-c2ccccc2)on1", "activation": "0.873% (inactive)"}
{"molecule": "O=C(NCC1CCCCC1)c1cc(-c2ccccc2)on1", "activation": "1.39% (inactive)"}
{"molecule": "Cc1cccc(NC(=O)c2cc(-c3ccccc3)on2)n1", "activation": "-0.083% (inactive)"}
{"molecule": "CC1CN(Cc2ccc(O)c3ncccc23)CC(C)O1", "note": "(stereo unspecified)", "activation": "2.48% (inactive)"}
{"molecule": "O=C(Nc1cnc2ccccc2c1)c1cc(-c2ccccc2)on1", "activation": "0.224% (inactive)"}
{"system": "U2OS HRE-luciferase reporter, luminescence, HIF activation", "assay": "HIF pathway transcriptional activation – cell-based, luminescence, U2OS HRE-luc, dry powder, set 6, dose response (AID 493195)", "settings": "not given", "how_it_was_run": "as §1"}
{"molecule": "CN1CCN(c2nc(-c3ccccn3)nnc2-c2ccccc2)CC1", "AC40": "15.8 µM"}
{"molecule": "c1ccc(-c2nnc(-c3ccccn3)nc2NCC2CCOCC2)cc1", "AC40": "18.3 µM"}
{"molecule": "C[C@@H](Nc1nc(-c2ccccn2)nnc1-c1ccccc1)C1CCCCC1", "AC40": "4.3 µM"}
{"molecule": "c1ccc(CCNc2nc(-c3ccccn3)nnc2-c2ccccc2)cc1", "AC40": "2.14 µM"}
{"molecule": "c1ccc(-c2nnc(-c3ccccn3)nc2NCCN2CCOCC2)cc1", "AC40": "11.6 µM"}
{"molecule": "CCCCNC(=O)c1cc(-c2ccccc2)on1", "AC40": "28.5 µM"}
{"molecule": "O=C(NCCCCO)c1cc(-c2ccccc2)on1", "AC40": "24.2 µM"}
{"molecule": "O=C(NCCCn1ccnc1)c1cc(-c2ccccc2)on1", "AC40": "26.5 µM"}
{"molecule": "Cc1cccc(CNc2nc(-c3ccccn3)nnc2-c2ccccc2)c1", "AC40": "3.83 µM"}
{"molecule": "CC(C)(C)CCNc1nc(-c2ccccn2)nnc1-c1ccccc1", "AC40": "3.35 µM and 1.68 µM"}
{"molecule": "c1ccc(-c2nnc(-c3ccccn3)nc2NCCCN2CCOCC2)cc1", "AC40": "10.7 µM"}
{"molecule": "OCC1CCN(c2nc(-c3ccccn3)nnc2-c2ccccc2)CC1", "AC40": "18.8 µM"}
{"molecule": "c1ccc(-c2nnc(-c3ccccn3)nc2N2CCC(c3ccccc3)C2)cc1", "note": "(stereo unspecified)", "AC40": "1.54 µM"}
{"molecule": "c1ccc(-c2nnc(Nc3nc(-c4ccccn4)nnc3-c3ccccc3)s2)cc1", "AC40": "4.75 µM"}
{"molecule": "COc1cccc(CNc2nc(-c3ccccn3)nnc2-c2ccccc2)c1", "AC40": "2.43 µM"}
{"molecule": "Cc1ccccc1CNc1nc(-c2ccccn2)nnc1-c1ccccc1", "AC40": "4.31 µM"}
{"molecule": "Cc1cccc(Nc2nc(-c3ccccn3)nnc2-c2ccccc2)n1", "AC40": "11.2 µM"}
{"molecule": "Clc1cccc(CNc2nc(-c3ccccn3)nnc2-c2ccccc2)c1", "AC40": "1.87 µM"}
{"molecule": "c1ccc(-c2csc(Nc3nc(-c4ccccn4)nnc3-c3ccccc3)n2)cc1", "AC40": "24.6 µM"}
{"molecule": "c1ccc(-c2cccc(CNc3nc(-c4ccccn4)nnc3-c3ccccc3)c2)cc1", "AC40": "1.27 µM"}
{"molecule": "Cc1ccc(Nc2nc(-c3ccccn3)nnc2-c2ccccc2)cn1", "AC40": "9.36 µM"}
{"molecule": "Oc1ccc(CN2CCc3ccccc3C2)c2cccnc12", "AC40": "5.32 µM"}
{"molecule": "OCCCNc1nc(-c2ccccn2)nnc1-c1ccccc1", "AC40": "16.7 µM"}
{"molecule": "c1ccc(-c2nnc(-c3ccccn3)nc2N2CCN(c3ccncc3)CC2)cc1", "AC40": "7.78 µM"}
{"molecule": "Oc1ccc(CN2CCC(Cc3ccccc3)CC2)c2cccnc12", "AC40": "26.5 µM"}
{"molecule": "c1ccc(-c2nnc(-c3ccccn3)nc2N2CCC(C3CCCCC3)C2)cc1", "note": "(stereo unspecified)", "AC40": "1.78 µM"}
{"molecule": "C=CCNc1nc(-c2ccccn2)nnc1-c1ccccc1", "AC40": "6.56 µM"}
{"molecule": "c1ccc(CNc2nc(-c3ccccn3)nnc2-c2ccccc2)cc1", "AC40": "5.43 µM"}
{"molecule": "Cc1ccc(CNc2nc(-c3ccccn3)nnc2-c2ccccc2)cc1C", "AC40": "1.48 µM"}
{"molecule": "c1ccc(-c2nnc(-c3ccccn3)nc2Nc2cnc3ccccc3n2)cc1", "AC40": "7.11 µM"}
{"molecule": "c1ccc(-c2ccc(CNc3nc(-c4ccccn4)nnc3-c3ccccc3)cc2)cc1", "AC40": "0.917 µM"}
{"molecule": "c1ccc(-c2nnc(-c3ccccn3)nc2Nc2nc3ccccc3s2)cc1", "AC40": "5.02 µM"}
{"molecule": "Oc1ccc(CNC2Cc3ccccc3C2)c2cccnc12", "AC40": "32.6 µM"}
{"molecule": "CC(Nc1nc(-c2ccccn2)nnc1-c1ccccc1)c1ccccc1", "note": "(stereo unspecified)", "AC40": "2.53 µM"}
{"molecule": "Cc1ccc(CNc2nc(-c3ccccn3)nnc2-c2ccccc2)cc1", "AC40": "2.72 µM"}
{"molecule": "c1ccc(-c2nnc(-c3ccccn3)nc2NCc2ccccn2)cc1", "AC40": "18.5 µM"}
{"molecule": "c1ccc(-c2nnc(-c3ccccn3)nc2NCC2CCCCC2)cc1", "AC40": "4.15 µM"}
{"molecule": "C[C@H](Nc1nc(-c2ccccn2)nnc1-c1ccccc1)C1CCCCC1", "AC40": "2.23 µM"}
{"molecule": "c1ccc(-c2nnc(-c3ccccn3)nc2NCc2cccnc2)cc1", "AC40": "20.7 µM"}
{"molecule": "Oc1ccc(CN2CCC3CCCCC3C2)c2cccnc12", "note": "(stereo unspecified)", "AC40": "21.3 µM"}
{"molecule": "CN(C)c1nc(-c2ccccn2)nnc1-c1ccccc1", "AC40": "10.5 µM"}
{"molecule": "COc1ccccc1N1CCN(Cc2ccc(O)c3ncccc23)CC1", "AC40": "33 µM"}
{"molecule": "c1ccc(-c2cnc(Nc3nc(-c4ccccn4)nnc3-c3ccccc3)s2)cc1", "AC40": "31.4 µM"}
{"molecule": "c1ccc(-c2nnc(-c3ccccn3)nc2NCCc2ccccn2)cc1", "AC40": "10.1 µM"}
{"molecule": "CC(C)(C)c1ccc(CNc2nc(-c3ccccn3)nnc2-c2ccccc2)cc1", "AC40": "1.13 µM"}
{"molecule": "c1ccc(-c2nnc(-c3ccccn3)nc2NCC2CC2)cc1", "AC40": "7.2 µM"}
{"molecule": "COc1ccc(CNc2nc(-c3ccccn3)nnc2-c2ccccc2)cc1", "AC40": "2.51 µM"}
{"molecule": "c1ccc(-c2nnc(-c3ccccn3)nc2N2CCC(N3CCOCC3)CC2)cc1", "AC40": "8.15 µM"}
